In ChEMBL document CHEMBL4368906 (J Med Chem, 2019):
Bridge positions count the residues as written; N and C are the ends. Square brackets hold non-standard residues; d marks the D form. Peptide text beside a SMILES is read from it. NMeW = CN[C@@H](Cc1c[nH]c2ccccc12)C(=O)O; NMeY = CN[C@@H](Cc1ccc(O)cc1)C(=O)O; NMeC = CN[C@@H](CS)C(=O)O

Columns and labels:
Urotensin-2 receptor [1] = target: T1, Urotensin-2 receptor (Rattus norvegicus, UniProt P49684); experiment: Agonist activity at urotensin 2 receptor in Sprague-Dawley rat thoracic aortic ring assessed as induction of contraction relative to KCl-induced contraction
T1 sequence (P49684 whole entry): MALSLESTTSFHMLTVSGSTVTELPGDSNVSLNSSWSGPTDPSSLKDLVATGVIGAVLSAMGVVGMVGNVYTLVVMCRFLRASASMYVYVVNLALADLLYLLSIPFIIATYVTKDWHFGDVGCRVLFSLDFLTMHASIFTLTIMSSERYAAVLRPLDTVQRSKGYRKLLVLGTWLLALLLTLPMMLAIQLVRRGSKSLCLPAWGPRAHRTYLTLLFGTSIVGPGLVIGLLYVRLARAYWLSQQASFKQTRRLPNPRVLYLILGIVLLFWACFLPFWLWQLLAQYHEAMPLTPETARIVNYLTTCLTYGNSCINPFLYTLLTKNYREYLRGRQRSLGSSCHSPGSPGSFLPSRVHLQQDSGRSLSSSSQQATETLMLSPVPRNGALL
Outline: (§1)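 Male Sprague-Dawley rats, 250-300 g. Aortic rings were held in a 5-mL organ bath of oxygenated Krebs-Henseleit buffer. Each vessel was first challenged with KCl, 40 mM final in the bath. Peptides were added cumulatively from 10−11 to 10−5 M. Each contraction was taken as a percentage of the KCl response, divided by the response to hU-II (10−7 M).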

Urotensin-2 receptor [2] = target: T2, Urotensin-2 receptor (Homo sapiens, UniProt Q9UKP6); experiment: Displacement of [125I]-URP or human [125I[-urotensin-2 from human urotensin 2 receptor expressed in HEK293 or CHOK1 cells after 2 hrs by gamma-counting assay; type: cell-based
T2 sequence (Q9UKP6 whole entry): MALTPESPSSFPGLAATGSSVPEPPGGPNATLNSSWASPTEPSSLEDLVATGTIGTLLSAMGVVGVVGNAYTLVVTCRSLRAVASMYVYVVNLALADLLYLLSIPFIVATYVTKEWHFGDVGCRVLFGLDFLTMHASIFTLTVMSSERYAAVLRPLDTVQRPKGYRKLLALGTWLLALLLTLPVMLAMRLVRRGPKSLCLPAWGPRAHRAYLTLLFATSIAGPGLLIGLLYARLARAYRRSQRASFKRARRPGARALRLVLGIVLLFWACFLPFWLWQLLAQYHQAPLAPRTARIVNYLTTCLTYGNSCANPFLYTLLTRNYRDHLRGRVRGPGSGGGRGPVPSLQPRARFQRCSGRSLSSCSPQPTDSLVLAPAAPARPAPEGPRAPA

[3] = target: T3, Urotensin-2 receptor (Rattus norvegicus) (UniProt P49684); experiment: Agonist activity at urotensin 2 receptor in Sprague-Dawley rat thoracic aortic ring assessed as induction of contraction relative to urotensin-2; outline: as §1
T3 sequence (whole entry): T1 sequence (P49684 whole entry)

Urotensin-2 receptor [4] = target: T2, Urotensin-2 receptor; experiment: Agonist activity at urotensin 2 receptor (unknown origin) expressed in HEK293 cells co-expressing Gq-polycistronic BRET biosensor assessed as induction of Gq activation measured for 5 mins by luminescence detection based BRET assay; type: cell-based
[5] = target: T3, Urotensin-2 receptor (Rattus norvegicus); experiment: Agonist activity at urotensin 2 receptor in Sprague-Dawley rat thoracic aortic ring assessed as induction of contraction at 10 uM relative to KCl-induced contraction; outline: as §1

SMILES	EC50 (Urotensin-2 receptor [1])	Ki (Urotensin-2 receptor [2])	Emax [3]	EC50 (Urotensin-2 receptor [4])	Activity [5]
CC(C)[C@H](NC(=O)[C@@H]1CSSC[C@H](NC(=O)[C@H](C)N)C(=O)N[C@@H](Cc2ccccc2)C(=O)N[C@@H](Cc2c[nH]c3ccccc23)C(=O)N[C@@H](CCCCN)C(=O)N[C@@H](Cc2ccc(O)cc2)C(=O)N1C)C(=O)O	9.55 nM	3.55 nM	44%	5.25 nM	
CC(C)[C@H](NC(=O)[C@@H]1CSSC[C@H](NC(=O)[C@H](CC(=O)O)NC(=O)[C@@H]2CCCN2C(=O)[C@@H](NC(=O)[C@@H](N)CCC(=O)O)[C@@H](C)O)C(=O)N(C)[C@@H](Cc2ccccc2)C(=O)N[C@@H](Cc2c[nH]c3ccccc23)C(=O)N[C@@H](CCCCN)C(=O)N[C@@H](Cc2ccc(O)cc2)C(=O)N1)C(=O)O	200 nM	813 nM	96%	22.4 nM	
CC(C)[C@H](NC(=O)[C@@H]1CSSC[C@H](NC(=O)[C@@H](N)CC(=O)O)C(=O)N[C@@H](Cc2ccccc2)C(=O)N[C@@H](Cc2c[nH]c3ccccc23)C(=O)N[C@@H](CCCCN)C(=O)N(C)[C@@H](Cc2ccc(O)cc2)C(=O)N1)C(=O)O (H-DCFWK[NMeY]CV-OH; disulfide 2-7)		> 10000 nM			44%
CC(C)[C@H](NC(=O)[C@@H]1CSSC[C@H](NC(=O)[C@@H](N)CC(=O)O)C(=O)N[C@@H](Cc2ccccc2)C(=O)N[C@@H](Cc2c[nH]c3ccccc23)C(=O)N[C@@H](CCCCN)C(=O)N[C@@H](Cc2ccc(O)cc2)C(=O)N1)C(=O)O (H-DCFWKYCV-OH; disulfide 2-7)	5.25 nM	4.57 nM		1.86 nM	
CC(C)[C@H](NC(=O)[C@@H]1CSSC[C@H](NC(=O)[C@H](C)N)C(=O)N[C@@H](Cc2ccccc2)C(=O)N[C@@H](Cc2c[nH]c3ccccc23)C(=O)N[C@@H](CCCCN)C(=O)N(C)[C@@H](Cc2ccc(O)cc2)C(=O)N1)C(=O)O		5370 nM			16%
CC(C)[C@H](NC(=O)[C@@H]1CSSC[C@H](NC(=O)[C@H](CC(=O)O)NC(=O)[C@@H]2CCCN2C(=O)[C@@H](NC(=O)[C@@H](N)CCC(=O)O)[C@@H](C)O)C(=O)N[C@@H](Cc2ccccc2)C(=O)N[C@@H](Cc2c[nH]c3ccccc23)C(=O)N[C@@H](CCCCN)C(=O)N[C@@H](Cc2ccc(O)cc2)C(=O)N1C)C(=O)O	24.5 nM	22.9 nM	105%	2.69 nM	
CC(C)[C@H](NC(=O)[C@@H]1CSSC[C@H](NC(=O)[C@@H](N)CC(=O)O)C(=O)N[C@@H](Cc2ccccc2)C(=O)N(C)[C@@H](Cc2c[nH]c3ccccc23)C(=O)N[C@@H](CCCCN)C(=O)N[C@@H](Cc2ccc(O)cc2)C(=O)N1)C(=O)O (H-DCF[NMeW]KYCV-OH; disulfide 2-7)	3.39 nM	1.74 nM	105%	3.63 nM	
CC(C)[C@H](NC(=O)[C@@H]1CSSC[C@H](NC(=O)[C@@H](N)CC(=O)O)C(=O)N[C@@H](Cc2ccccc2)C(=O)N[C@@H](Cc2c[nH]c3ccccc23)C(=O)N[C@@H](CCCCN)C(=O)N[C@@H](Cc2ccc(O)cc2)C(=O)N1C)C(=O)O (H-DCFWKY[NMeC]V-OH; disulfide 2-7)	5.25 nM	3.55 nM	95%	4.68 nM	
CC(C)[C@H](NC(=O)[C@@H]1CSSC[C@H](N(C)C(=O)[C@@H](N)CC(=O)O)C(=O)N[C@@H](Cc2ccccc2)C(=O)N[C@@H](Cc2c[nH]c3ccccc23)C(=O)N[C@@H](CCCCN)C(=O)N[C@@H](Cc2ccc(O)cc2)C(=O)N1)C(=O)O (H-D[NMeC]FWKYCV-OH; disulfide 2-7)	4.47 nM	2.95 nM	101%		
CC(C)[C@H](NC(=O)[C@@H]1CSSC[C@H](N(C)C(=O)[C@H](C)N)C(=O)N[C@@H](Cc2ccccc2)C(=O)N[C@@H](Cc2c[nH]c3ccccc23)C(=O)N[C@@H](CCCCN)C(=O)N[C@@H](Cc2ccc(O)cc2)C(=O)N1)C(=O)O	4.9 nM	1.74 nM	110%		
CC(C)[C@H](NC(=O)[C@@H]1CSSC[C@H](NC(=O)[C@H](C)N)C(=O)N[C@@H](Cc2ccccc2)C(=O)N[C@@H](Cc2c[nH]c3ccccc23)C(=O)N(C)[C@@H](CCCCN)C(=O)N[C@@H](Cc2ccc(O)cc2)C(=O)N1)C(=O)O		1510 nM			22%
